Calls of active or inactive are those of the source. The rule behind the calls is not given here.

The results in this text go back to ChEMBL document CHEMBL4190262, “Tuning of β-glucosidase and α-galactosidase inhibition by generation and in situ screening of a library of pyrrolidine-triazole hybrid molecules” (Eur J Med Chem, 2017).

One assay has as its system Saccharomyces cerevisiae. The assay is described as follows: Inhibition of yeast alpha glucosidase at 1 mM using p-nitrophenyl glycopyranoside preincubated for 5 mins followed by substrate addition measured after 20 mins by visible absorption spectroscopic method relative to control. Put shortly: (§1)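 Test compound at 1 mM in well. Mix: 0.01–0.5 units/mL enzyme plus 10 mM p-nitrophenyl glycopyranoside (aqueous solution), buffered to the enzyme's optimal pH. Enzyme and inhibitor preincubated 5 min at rt. Substrate then added and incubated 20 min at 37 °C. Stopped with sodium borate (pH 9.8). p-Nitrophenolate read at 405 nm. Duplicates averaged.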

The test system of assay [1] is Prunus dulcis. Nature of the assay: Inhibition of almond beta-glucosidase at 10 uM using p-nitrophenyl glycopyranoside preincubated for 5 mins followed by substrate addition measured after 20 mins by visible absorption spectroscopic method relative to control. Put shortly: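 Crude click-reaction products screened in situ. Azide (final 15 mM) was reacted with each alkyne using sodium ascorbate/CuSO4 in tBuOH–H2O for 24 h at rt, then diluted with water. Tested at 10 μM per well, assuming quantitative conversion, against almond β-glucosidase at pH 5, 37 °C. p-Nitrophenyl glycoside read-out at 405 nm.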

The next assay relates to Aspergillus niger. The assay is described as follows: Inhibition of Aspergillus niger amyloglucosidase at 1 mM using p-nitrophenyl glycopyranoside preincubated for 5 mins followed by substrate addition measured after 20 mins by visible absorption spectroscopic method relative to control. Put shortly:
as §1

A further assay concerns Canavalia ensiformis. The assay is described as follows: Inhibition of jack bean beta-N-acetylglucosaminidase at 1 mM using p-nitrophenyl glycopyranoside preincubated for 5 mins followed by substrate addition measured after 20 mins by visible absorption spectroscopic method relative to control. Put shortly: as §1
The subject of the next assay is Oryza sativa. Nature of the assay: Inhibition of rice alpha-glucosidase at 1 mM using p-nitrophenyl glycopyranoside preincubated for 5 mins followed by substrate addition measured after 20 mins by visible absorption spectroscopic method relative to control. Put shortly: as §1
A further assay concerns Cornu aspersum. The assay is described as follows: Inhibition of snail beta-mannosidase at 1 mM using p-nitrophenyl glycopyranoside preincubated for 5 mins followed by substrate addition measured after 20 mins by visible absorption spectroscopic method relative to control. Put shortly: as §1
Assay [2] has as its target T1, Beta-galactosidase (Aspergillus oryzae) (UniProt B7VU80).
T1 sequence (whole entry): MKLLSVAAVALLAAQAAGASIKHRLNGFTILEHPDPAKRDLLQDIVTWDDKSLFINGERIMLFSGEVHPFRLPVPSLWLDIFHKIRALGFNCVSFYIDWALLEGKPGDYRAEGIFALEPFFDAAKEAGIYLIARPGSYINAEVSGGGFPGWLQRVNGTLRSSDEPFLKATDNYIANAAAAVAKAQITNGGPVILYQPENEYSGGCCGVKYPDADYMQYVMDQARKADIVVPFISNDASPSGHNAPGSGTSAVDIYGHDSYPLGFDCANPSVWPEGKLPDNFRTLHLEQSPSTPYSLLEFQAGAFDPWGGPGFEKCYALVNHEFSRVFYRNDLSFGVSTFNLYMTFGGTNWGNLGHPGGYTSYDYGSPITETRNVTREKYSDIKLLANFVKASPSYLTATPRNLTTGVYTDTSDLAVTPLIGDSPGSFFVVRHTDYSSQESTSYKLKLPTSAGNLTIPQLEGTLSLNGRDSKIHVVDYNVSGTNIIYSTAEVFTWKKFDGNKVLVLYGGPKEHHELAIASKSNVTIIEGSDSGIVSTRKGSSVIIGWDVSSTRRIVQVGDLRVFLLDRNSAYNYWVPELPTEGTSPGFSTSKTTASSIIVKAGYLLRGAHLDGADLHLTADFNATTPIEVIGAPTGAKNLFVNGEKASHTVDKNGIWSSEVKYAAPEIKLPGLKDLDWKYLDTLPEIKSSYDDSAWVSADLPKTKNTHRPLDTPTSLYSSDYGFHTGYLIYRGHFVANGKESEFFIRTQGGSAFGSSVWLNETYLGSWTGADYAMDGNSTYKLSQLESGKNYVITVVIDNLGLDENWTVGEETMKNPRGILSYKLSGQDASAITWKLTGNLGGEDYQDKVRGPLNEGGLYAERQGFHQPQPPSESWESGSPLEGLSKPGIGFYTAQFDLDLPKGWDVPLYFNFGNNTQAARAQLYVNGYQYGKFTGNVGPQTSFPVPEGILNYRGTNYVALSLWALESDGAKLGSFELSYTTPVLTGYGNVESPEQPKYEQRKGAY
The assay is described as follows: Inhibition of Aspergillus oryzae beta-galactosidase at 1 mM using p-nitrophenyl glycopyranoside preincubated for 5 mins followed by substrate addition measured after 20 mins by visible absorption spectroscopic method relative to control. Put shortly: as §1

Assay [3] has as its system Prunus dulcis. Nature of the assay: Inhibition of almond beta-glucosidase at 1 mM using p-nitrophenyl glycopyranoside preincubated for 5 mins followed by substrate addition measured after 20 mins by visible absorption spectroscopic method relative to control. Put shortly: as §1
In assay [4] the target is T2, Alpha-mannosidase (Canavalia ensiformis) (UniProt C0HJB3).
T2 sequence (whole entry): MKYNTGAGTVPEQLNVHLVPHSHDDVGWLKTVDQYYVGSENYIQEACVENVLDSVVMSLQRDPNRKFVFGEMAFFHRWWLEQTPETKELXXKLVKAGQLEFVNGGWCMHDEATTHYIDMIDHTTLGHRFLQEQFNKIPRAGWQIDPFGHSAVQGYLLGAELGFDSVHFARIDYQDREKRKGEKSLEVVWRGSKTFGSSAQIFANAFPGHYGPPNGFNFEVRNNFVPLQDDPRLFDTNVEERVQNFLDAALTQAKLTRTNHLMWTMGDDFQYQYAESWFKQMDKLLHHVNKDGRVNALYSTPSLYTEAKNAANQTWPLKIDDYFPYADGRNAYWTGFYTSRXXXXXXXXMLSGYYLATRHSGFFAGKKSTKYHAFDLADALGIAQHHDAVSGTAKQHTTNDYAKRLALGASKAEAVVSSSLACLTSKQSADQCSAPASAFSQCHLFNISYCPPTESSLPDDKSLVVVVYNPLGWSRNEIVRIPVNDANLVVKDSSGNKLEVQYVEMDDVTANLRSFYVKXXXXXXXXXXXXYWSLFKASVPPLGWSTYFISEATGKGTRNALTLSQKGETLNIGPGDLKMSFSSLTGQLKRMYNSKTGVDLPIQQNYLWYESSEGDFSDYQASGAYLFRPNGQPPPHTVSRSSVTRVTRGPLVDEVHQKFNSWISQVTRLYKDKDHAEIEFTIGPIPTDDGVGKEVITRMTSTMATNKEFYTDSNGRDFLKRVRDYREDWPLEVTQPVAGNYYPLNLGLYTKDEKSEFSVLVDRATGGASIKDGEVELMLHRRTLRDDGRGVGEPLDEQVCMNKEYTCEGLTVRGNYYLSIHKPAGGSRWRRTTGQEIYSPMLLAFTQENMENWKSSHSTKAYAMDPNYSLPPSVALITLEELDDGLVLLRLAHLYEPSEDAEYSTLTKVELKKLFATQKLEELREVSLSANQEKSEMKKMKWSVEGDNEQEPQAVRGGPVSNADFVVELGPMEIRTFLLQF
The assay is described as follows: Inhibition of jack bean alpha-mannosidase at 1 mM using p-nitrophenyl glycopyranoside preincubated for 5 mins followed by substrate addition measured after 20 mins by visible absorption spectroscopic method relative to control. Put shortly: as §1

In assay [5] the target is Alpha-galactosidase (Coffea arabica) (UniProt Q42656). Nature of the assay: Inhibition of coffee beans alpha-galactosidase at 1 mM using p-nitrophenyl glycopyranoside preincubated for 5 mins followed by substrate addition measured after 20 mins by visible absorption spectroscopic method relative to control. Put shortly: as §1
Assay [6] addresses Beta-galactosidase (Escherichia coli) (UniProt Q8VNN2). Nature of the assay: Inhibition of Escherichia coli beta-galactosidase at 1 mM using p-nitrophenyl glycopyranoside preincubated for 5 mins followed by substrate addition measured after 20 mins by visible absorption spectroscopic method relative to control. Put shortly: as §1
The next assay is filed under the species Bos taurus. The assay is described as follows: Inhibition of bovine kidney alpha-L-fucosidase at 1 mM using p-nitrophenyl glycopyranoside preincubated for 5 mins followed by substrate addition measured after 20 mins by visible absorption spectroscopic method relative to control. Put shortly: as §1
Assay [7] has as its target Alpha-galactosidase (Coffea arabica) (UniProt Q42656). The assay is described as follows: Inhibition of coffee beans alpha-galactosidase at 50 uM using p-nitrophenyl glycopyranoside preincubated for 5 mins followed by substrate addition measured after 20 mins by visible absorption spectroscopic method relative to control. Put shortly:
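Crude triazoles from in situ CuAAC (ascorbate/CuSO4, 24 h rt, water-diluted) were screened at 50 μM per well, assuming full conversion. Enzyme was coffee bean α-galactosidase at pH 6, 37 °C, with p-nitrophenyl glycoside substrate and 405 nm read-out. Blanks of CuSO4, ascorbate and each alkyne were run.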

For the next assay, the target named is Alpha-galactosidase (Coffea arabica, UniProt Q42656). The assay is described as follows: Inhibition of coffee beans alpha-galactosidase using p-nitrophenyl glycopyranoside preincubated for 5 mins followed by substrate addition measured after 20 mins by visible absorption spectroscopic method. Put shortly: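 IC50 determined only for compounds giving ≥80% inhibition at 1 mM, read from plots of % inhibition versus inhibitor concentration. p-Nitrophenyl glycopyranoside substrate (10 mM solution) at the enzyme's optimal pH, with 0.01–0.5 units/mL enzyme. 5 min rt preincubation with enzyme, then 20 min at 37 °C. Borate stop (pH 9.8), absorbance at 405 nm. Duplicates averaged.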
Chain of Alpha-galactosidase (Q42656 whole entry): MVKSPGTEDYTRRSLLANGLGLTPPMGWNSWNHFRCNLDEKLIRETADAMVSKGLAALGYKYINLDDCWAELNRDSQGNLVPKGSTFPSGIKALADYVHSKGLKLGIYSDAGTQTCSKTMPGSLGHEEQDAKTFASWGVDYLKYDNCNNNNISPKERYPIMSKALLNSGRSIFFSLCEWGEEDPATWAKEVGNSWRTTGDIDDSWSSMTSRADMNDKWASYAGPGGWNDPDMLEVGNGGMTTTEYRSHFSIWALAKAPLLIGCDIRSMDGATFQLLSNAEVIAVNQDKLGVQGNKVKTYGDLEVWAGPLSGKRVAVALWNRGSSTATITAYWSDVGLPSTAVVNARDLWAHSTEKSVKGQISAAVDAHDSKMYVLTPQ

Chain of Alpha-galactosidase (Coffea arabica) (Q42656 16-378 limits assumed): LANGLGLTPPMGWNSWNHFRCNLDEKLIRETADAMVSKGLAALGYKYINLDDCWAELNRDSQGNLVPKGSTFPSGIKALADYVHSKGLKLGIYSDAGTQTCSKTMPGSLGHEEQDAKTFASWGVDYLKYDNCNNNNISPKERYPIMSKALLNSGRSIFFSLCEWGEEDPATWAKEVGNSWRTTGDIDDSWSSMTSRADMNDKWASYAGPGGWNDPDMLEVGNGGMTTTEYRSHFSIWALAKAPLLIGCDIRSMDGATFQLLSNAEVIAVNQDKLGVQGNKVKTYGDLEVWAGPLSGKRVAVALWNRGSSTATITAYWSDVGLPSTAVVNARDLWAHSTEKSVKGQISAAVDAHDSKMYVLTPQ
Chain of Beta-galactosidase (Escherichia coli) (Q8VNN2 whole entry, looked up): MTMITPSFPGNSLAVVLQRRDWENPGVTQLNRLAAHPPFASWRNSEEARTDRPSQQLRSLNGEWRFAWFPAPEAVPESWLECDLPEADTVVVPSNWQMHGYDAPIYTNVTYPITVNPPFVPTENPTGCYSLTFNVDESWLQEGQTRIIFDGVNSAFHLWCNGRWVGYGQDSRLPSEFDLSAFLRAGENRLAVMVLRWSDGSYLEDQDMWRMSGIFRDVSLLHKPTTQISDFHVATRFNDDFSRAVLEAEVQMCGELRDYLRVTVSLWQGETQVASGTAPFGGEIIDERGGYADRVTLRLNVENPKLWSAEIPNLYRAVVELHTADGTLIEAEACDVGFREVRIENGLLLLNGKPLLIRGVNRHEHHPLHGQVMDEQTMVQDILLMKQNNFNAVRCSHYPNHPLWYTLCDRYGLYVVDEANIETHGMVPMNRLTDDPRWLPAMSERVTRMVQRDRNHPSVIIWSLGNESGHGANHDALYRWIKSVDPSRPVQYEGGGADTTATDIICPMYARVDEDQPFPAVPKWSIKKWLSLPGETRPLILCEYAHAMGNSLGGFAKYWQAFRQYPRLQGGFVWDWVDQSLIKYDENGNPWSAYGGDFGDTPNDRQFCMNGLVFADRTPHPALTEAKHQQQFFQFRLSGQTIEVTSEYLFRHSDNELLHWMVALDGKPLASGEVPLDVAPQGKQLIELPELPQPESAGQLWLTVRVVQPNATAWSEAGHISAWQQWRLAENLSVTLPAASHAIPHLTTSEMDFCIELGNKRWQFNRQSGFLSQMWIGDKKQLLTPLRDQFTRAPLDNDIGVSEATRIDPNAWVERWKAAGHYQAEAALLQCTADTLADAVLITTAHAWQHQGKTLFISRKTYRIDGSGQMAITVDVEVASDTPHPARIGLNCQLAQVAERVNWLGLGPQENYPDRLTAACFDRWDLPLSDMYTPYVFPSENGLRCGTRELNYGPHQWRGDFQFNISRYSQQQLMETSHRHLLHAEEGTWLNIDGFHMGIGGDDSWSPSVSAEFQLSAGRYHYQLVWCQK

A word on the inhibition: it is the drop in the measured response relative to a control, in per cent. Turning to `[N-]=[N+]=NC[C@@H]1NC[C@@H](O)[C@H]1O`, the inhibition result with Saccharomyces cerevisiae, in the assay with Prunus dulcis [1], with Aspergillus niger, in the assay on Canavalia ensiformis, in the assay with Oryza sativa and in the assay on Cornu aspersum was “inactive” in each case. For the same compound, the inhibition result (in assay [2]; in the assay on Prunus dulcis [3]; in assay [6]) was “inactive” in each case. Besides, the inhibition in [4] turned out to be 71%; in assay [5], 44%; in the assay listed under Bos taurus it was 33%.
The IC50 is the concentration needed to halve the response being measured. With `[N-]=[N+]=NC[C@H]1NC[C@@H](O)[C@H]1O`, the inhibition result (in the assay with Saccharomyces cerevisiae; with Aspergillus niger; in the assay on Canavalia ensiformis; in the assay on Oryza sativa; with Cornu aspersum; in [6]) was “inactive” throughout. Also, the inhibition result in the assay listed under Bos taurus was “inactive”. Moreover, the inhibition is 38% in assay [7]; 50% in assay [2]; 89% with Prunus dulcis [3]; 43% in [4]; 88% in assay [5]. Moreover, the concentration for half-maximal inhibition (IC50) against Alpha-galactosidase amounted to 127 µM.
